Experimental data reported in ChEMBL document CHEMBL1811786, “Identification of MK-5710 ((8aS)-8a-methyl-1,3-dioxo-2-[(1S,2R)-2-phenylcyclo- propyl]-N-(1-phenyl-1H-pyrazol-5-yl)hexahydro-imidazo[1,5-a]pyrazine-7(1H)-carboxamide), a potent smoothened antagonist for use in Hedgehog pathway dependent malignancies, part 2” (Bioorg Med Chem Lett, 2011).
Activity calls are given as the source filed them. No cut-off for these calls is given here.

Tests used:
Mus musculus [1] = test: Toxicity in mouse medulloblastoma allograft model assessed as body weight loss at 80 mg/kg, po qd for 3 weeks; type: organism-based; set-up: dose 80 mg/kg, route oral; details: in vivo, 504 h
Summary of the method: (§1)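 Primary mouse medulloblastoma allograft, subcutaneous. Mice randomized when tumors averaged 400 mm³. Oral dosing for 3 weeks, bid at 40, 80, 120 or 160 mg/kg, or 80 mg/kg qd. Compound given as a suspension in 0.24% SDS/0.5% Methocel, with a BID vehicle control. Tumor volume tracked over days; body weight, physical signs and mortality monitored.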

Mus musculus [2] = test: Toxicity in mouse medulloblastoma allograft model assessed as mortality at 160 mg/kg, po bid for 3 weeks; type: organism-based; set-up: dose 160 mg/kg, route oral; details: in vivo, 504 h
Summary of the method: (§2)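 Primary mouse medulloblastoma allografts grown subcutaneously; mice were randomized once tumors averaged 400 mm³. The compound was given orally as a suspension in 0.24% SDS/0.5% Methocel, either bid for 3 weeks or 80 mg/kg qd. Tolerability was monitored by body-weight loss, visible physical signs and mortality.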

Mus musculus [3] = test: Toxicity in mouse medulloblastoma allograft model assessed as mortality at 80 mg/kg, po qd for 3 weeks; type: organism-based; set-up: dose 80 mg/kg, route oral; details: in vivo, 504 h; summary of the method: as §2
Canis familiaris = species: Canis familiaris; test: Clearance in dog; type: ADME, organism-based, Canis lupus familiaris; details: in vivo
[4] = Volume of distribution at steady state in dog; type: ADME, organism-based, Canis lupus familiaris; details: in vivo, read-out: Vdss
Mus musculus [5] = test: Toxicity in mouse medulloblastoma allograft model assessed as visible physical signs at 160 mg/kg, po bid for 3 weeks; type: organism-based; set-up: dose 160 mg/kg, route oral; details: in vivo, 504 h; summary of the method: as §2
[6] = Plasma protein binding in human assessed as unbound fraction; type: ADME, cell-free
Mus musculus [7] = test: Toxicity in mouse medulloblastoma allograft model assessed as visible physical signs at 80 mg/kg, po qd for 3 weeks; type: organism-based; set-up: dose 80 mg/kg, route oral; details: in vivo, 504 h; summary of the method: as §2
[8] = Half life in dog; type: ADME, organism-based, Canis lupus familiaris; details: in vivo
Protein smoothened [9] = biological target: T1, Protein smoothened (Homo sapiens, UniProt Q99835); test: Displacement of BODIPY-cyclopamine from human Smo expressed in HEK293 cells in presence of 20% normal human serum; type: cell-based
Summary of the method: (§3)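 Competition binding: displacement of fluorescently labeled bodipy-cyclopamine from recombinant human Smo expressed in HEK-293 cells. Run in 2% fetal calf serum and, separately, in 20% normal human serum. IC50 values are means of at least five experiments.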

[10] = Oral bioavailability in dog; type: ADME, organism-based, Canis lupus familiaris; details: in vivo
Mus musculus [11] = test: Toxicity in mouse medulloblastoma allograft model assessed as mortality at 80 mg/kg, po bid for 3 weeks; type: organism-based; set-up: dose 80 mg/kg, route oral; details: in vivo, 504 h; summary of the method: as §2
Mus musculus [12] = test: Toxicity in mouse medulloblastoma allograft model assessed as visible physical signs at 40 mg/kg, po bid for 3 weeks; type: organism-based; set-up: dose 40 mg/kg, route oral; details: in vivo, 504 h; summary of the method: as §2
[13] = AUC in mouse at 80 mg/kg, po; type: ADME, organism-based; set-up: dose 80 mg/kg, route oral; details: plasma
Rattus norvegicus = species: Rattus norvegicus; test: Clearance in rat; type: ADME, organism-based; details: in vivo
Mus musculus [14] = test: Toxicity in mouse medulloblastoma allograft model assessed as visible physical signs at 120 mg/kg, po bid for 3 weeks; type: organism-based; set-up: dose 120 mg/kg, route oral; details: in vivo, 504 h; summary of the method: as §2
Medulloblastoma cell [15] = test: Antitumor activity against primary mouse medulloblastoma allograft model assessed as tumor growth inhibition at 120 mg/kg, po bid for 3 weeks; type: functional, organism-based; set-up: dose 120 mg/kg; summary of the method: as §1
Mus musculus [16] = test: Toxicity in mouse medulloblastoma allograft model assessed as body weight loss at 80 mg/kg, po bid for 3 weeks; type: organism-based; set-up: dose 80 mg/kg, route oral; details: in vivo, 504 h; summary of the method: as §1
Mus musculus [17] = test: Toxicity in mouse medulloblastoma allograft model assessed as mortality at 40 mg/kg, po bid for 3 weeks; type: organism-based; set-up: dose 40 mg/kg, route oral; details: in vivo, 504 h; summary of the method: as §2
Mus musculus [18] = test: Toxicity in mouse medulloblastoma allograft model assessed as visible physical signs at 80 mg/kg, po bid for 3 weeks; type: organism-based; set-up: dose 80 mg/kg, route oral; details: in vivo, 504 h; summary of the method: as §2
Protein smoothened [19] = biological target: T1, Protein smoothened; test: Displacement of BODIPY-cyclopamine from human Smo expressed in HEK293 cells in presence of 2% fetal calf serum; type: cell-based; summary of the method: as §3
Mus musculus [20] = test: Toxicity in mouse medulloblastoma allograft model assessed as body weight loss at 160 mg/kg, po bid for 3 weeks; type: organism-based; set-up: dose 160 mg/kg, route oral; details: in vivo, 504 h; summary of the method: as §1
Medulloblastoma cell [21] = test: Antitumor activity against primary mouse medulloblastoma allograft model assessed as tumor growth inhibition at 80 mg/kg, po bid for 3 weeks; type: functional, organism-based; set-up: dose 80 mg/kg; summary of the method: as §1
Medulloblastoma cell [22] = test: Antitumor activity against primary mouse medulloblastoma allograft model assessed as tumor growth inhibition at 80 mg/kg, po qd for 3 weeks; type: functional, organism-based; set-up: dose 80 mg/kg; summary of the method: as §1
Mus musculus [23] = test: Toxicity in mouse medulloblastoma allograft model assessed as body weight loss at 40 mg/kg, po bid for 3 weeks; type: organism-based; set-up: dose 40 mg/kg, route oral; details: in vivo, 504 h; summary of the method: as §1
Mus musculus [24] = test: Toxicity in mouse medulloblastoma allograft model assessed as mortality at 120 mg/kg, po bid for 3 weeks; type: organism-based; set-up: dose 120 mg/kg, route oral; details: in vivo, 504 h; summary of the method: as §2
Mus musculus [25] = test: Toxicity in mouse medulloblastoma allograft model assessed as body weight loss at 120 mg/kg, po bid for 3 weeks; type: organism-based; set-up: dose 120 mg/kg, route oral; details: in vivo, 504 h; summary of the method: as §1
[26] = Volume of distribution at steady state in rat; type: ADME, organism-based; details: in vivo, read-out: Vdss
Medulloblastoma cell [27] = test: Antitumor activity against primary mouse medulloblastoma allograft model assessed as tumor growth inhibition at 40 mg/kg, po bid for 3 weeks; type: functional, organism-based; set-up: dose 40 mg/kg; summary of the method: as §1
[28] = Half life in rat; type: ADME, organism-based; details: in vivo
Mus musculus [29] = test: Inhibition of Shh pathway in mouse medulloblastoma allograft model assessed as reduction in tumor Gli-1 mRNA expression at 80 mg/kg, po administered as single dose measured after 4 to 12 hrs; type: functional
Summary of the method: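 Tumor-bearing medulloblastoma mice given a single oral 80 mg/kg dose. Tumor biopsies taken at timepoints up to 24 h; Hh-pathway inhibition measured as reduction of Gli-1 mRNA.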

[30] = AUC in mouse at 160 mg/kg, po; type: ADME, organism-based; set-up: dose 160 mg/kg, route oral; details: plasma
[31] = Oral bioavailability in rat; type: ADME, organism-based; details: in vivo
Medulloblastoma cell [32] = test: Antitumor activity against primary mouse medulloblastoma allograft model assessed as tumor growth inhibition at 160 mg/kg, po bid for 3 weeks; type: functional, organism-based; set-up: dose 160 mg/kg; summary of the method: as §1
[33] = AUC in mouse at 40 mg/kg, po; type: ADME, organism-based; set-up: dose 40 mg/kg, route oral; details: plasma

T1 sequence (Q99835 whole entry): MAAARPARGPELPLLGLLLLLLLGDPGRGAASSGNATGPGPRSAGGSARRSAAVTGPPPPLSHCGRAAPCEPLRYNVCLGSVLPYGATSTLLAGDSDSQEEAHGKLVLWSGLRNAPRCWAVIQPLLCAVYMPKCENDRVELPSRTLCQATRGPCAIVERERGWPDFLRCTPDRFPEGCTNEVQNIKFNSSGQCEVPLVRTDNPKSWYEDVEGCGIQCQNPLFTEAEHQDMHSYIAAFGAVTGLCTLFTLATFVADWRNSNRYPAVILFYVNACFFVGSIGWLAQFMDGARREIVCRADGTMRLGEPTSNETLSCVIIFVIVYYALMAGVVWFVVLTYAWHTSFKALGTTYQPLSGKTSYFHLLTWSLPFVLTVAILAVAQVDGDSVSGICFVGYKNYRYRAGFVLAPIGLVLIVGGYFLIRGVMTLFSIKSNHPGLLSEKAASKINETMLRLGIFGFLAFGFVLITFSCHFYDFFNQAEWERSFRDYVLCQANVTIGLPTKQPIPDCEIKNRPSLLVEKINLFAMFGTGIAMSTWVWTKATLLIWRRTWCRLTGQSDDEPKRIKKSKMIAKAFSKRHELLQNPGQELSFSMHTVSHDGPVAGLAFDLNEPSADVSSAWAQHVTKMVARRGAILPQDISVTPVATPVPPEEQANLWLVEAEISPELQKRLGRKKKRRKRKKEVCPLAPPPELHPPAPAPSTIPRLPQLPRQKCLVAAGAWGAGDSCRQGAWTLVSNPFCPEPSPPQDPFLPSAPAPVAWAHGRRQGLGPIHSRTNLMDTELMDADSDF

O=C(Nc1ccnn1-c1ccccc1)N1CCN2C(=O)N([C@H]3C[C@@H]3c3ccccc3)C(=O)[C@@H]2C1
Activity (Mus musculus [1]): < 10% | Activity (Mus musculus [2]): Non-toxic | Activity (Mus musculus [3]): Non-toxic | clearance (Canis familiaris): 5.5 mL/min/kg | Vd [4]: 1 L/kg | Activity (Mus musculus [5]): Non-toxic | fraction unbound [6]: 0.17 | Activity (Mus musculus [7]): Non-toxic | half-life [8]: 2.5 h | IC50 (Protein smoothened [9]): 18 nM | bioavailability [10]: 82% | Activity (Mus musculus [11]): Non-toxic | Activity (Mus musculus [12]): Non-toxic | AUC [13]: 15 µM·h | clearance (Rattus norvegicus): 43 mL/min/kg | Activity (Mus musculus [14]): Non-toxic | growth inhibition (GI) (Medulloblastoma cell [15]): Active | Activity (Mus musculus [16]): < 10% | Activity (Mus musculus [17]): Non-toxic | Activity (Mus musculus [18]): Non-toxic | IC50 (Protein smoothened [19]): 15 nM | Activity (Mus musculus [20]): < 10% | growth inhibition (GI) (Medulloblastoma cell [21]): Active | growth inhibition (GI) (Medulloblastoma cell [22]): Active | Activity (Mus musculus [23]): < 10% | Activity (Mus musculus [24]): Non-toxic | Activity (Mus musculus [25]): < 10% | Vd [26]: 2.9 L/kg | growth inhibition (GI) (Medulloblastoma cell [27]): Active | half-life [28]: 1.3 h | inhibition in vivo at 80 mg/kg (Mus musculus [29]): > 80% | AUC [30]: 24 µM·h | bioavailability [31]: 88% | growth inhibition (GI) (Medulloblastoma cell [32]): Active | AUC [33]: 6.4 µM·h
